Test results reported in ChEMBL document CHEMBL4321819, “Simple Structural Modifications Converting a Bona fide MDM2 PROTAC Degrader into a Molecular Glue Molecule: A Cautionary Tale in the Design of PROTAC Degraders” (J Med Chem, 2019).
Active and inactive are the calls of the source. No cut-off for these calls is given here.

How the values were obtained:
[1] = molecular target: T1, Protein cereblon/Eukaryotic peptide chain release factor GTP-binding subunit ERF3A/DNA damage-binding protein 1/Cullin-4A (Homo sapiens) (UniProt Q96SW2+Q16531+Q13619+P15170); experiment: Protac activity at GSPT1/CUL4/DDB1/CRBN in human RS4:11/IRMI-2 cells harboring p53 hotspot mutation Y236H/R249G assessed as decrease in GSPT1 protein level after 2 hrs by Western blot analysis; assay type: cell-based
How it was run: (§1)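 RS4;11 (wild-type p53) or RS4;11/IRMI-2 (MDM2 inhibitor-resistant derivative, mutant p53) cells kept in RPMI 1640 with 10% FBS at 37 °C, 5% CO₂. 2×10^6 cells/well treated at the indicated concentrations and times, then lysed in ice-cold lysis buffer with protease inhibitor. GSPT1 detected by Western blot with a specific antibody.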

[2] = tested on: RS4-11; experiment: Antiproliferative activity against human RS4:11 cells expressing wild type p53 assessed as cell growth inhibition after 4 days by WST-8 assay; assay type: functional, cell-based; conditions: RS4-11, 96 h
How it was run: (§2)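 Leukemia cells seeded at 10000–20000 cells/well, breast cancer lines at 5000–10000 cells/well. Serially diluted compound added, then 4 days at 37 °C, 5% CO2. Growth read with WST-8 reagent after at least 1 h, absorbance at 450 nm. RS4;11, MOLM-13 and breast lines were grown in RPMI 1640; MV-4-11 and HL-60 in IMDM; all with 10% FBS. Mean ± SE, at least three independent experiments.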

[3] = (§3) Antiproliferative activity against human RS4:11/IRMI-2 cells harboring p53 hotspot mutation Y236H/R249G assessed as cell growth inhibition after 4 days by WST-8 assay; assay type: functional, cell-based; conditions: RS4-11, 96 h; how it was run: as §2
[4] = molecular target: T1, Protein cereblon/Eukaryotic peptide chain release factor GTP-binding subunit ERF3A/DNA damage-binding protein 1/Cullin-4A (Homo sapiens); experiment: Protac activity at GSPT1/CUL4/DDB1/CRBN in human RS4:11 cells expressing wild type p53 assessed as decrease in GSPT1 protein level after 2 hrs by Western blot analysis; assay type: cell-based; how it was run: as §1
[5] = molecular target: Eukaryotic peptide chain release factor GTP-binding subunit ERF3A (Homo sapiens, UniProt P15170); experiment: Induction of GSPT1 degradation in human RS4:11 cells measured after 24 hrs by Western blot analysis; assay type: cell-based
[6] = Antiproliferative activity against human RS4:11/IRMI-2 cells harboring p53 hotspot mutation Y236H/R249G assessed as MDM2-independent cell growth inhibition after 4 days by WST-8 assay; assay type: functional, cell-based; conditions: RS4-11, 96 h; how it was run: as §2
[7] = molecular target: T2, E3 ubiquitin-protein ligase Mdm2 (Homo sapiens, UniProt Q00987); experiment: Displacement of PMDM6-F fluorescent probe from human recombinant His-tagged MDM2 (1 to 118 residues) after 15 mins by fluorescence polarization assay
How it was run: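 Recombinant human His-tagged MDM2 (residues 1–118) with a FAM-labelled p53-based peptide as fluorescent probe; competitive fluorescence-polarization binding. Mean ± standard error from at least three independent experiments.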
Target sequence in this assay (Q00987 whole entry, the tested form may be a part): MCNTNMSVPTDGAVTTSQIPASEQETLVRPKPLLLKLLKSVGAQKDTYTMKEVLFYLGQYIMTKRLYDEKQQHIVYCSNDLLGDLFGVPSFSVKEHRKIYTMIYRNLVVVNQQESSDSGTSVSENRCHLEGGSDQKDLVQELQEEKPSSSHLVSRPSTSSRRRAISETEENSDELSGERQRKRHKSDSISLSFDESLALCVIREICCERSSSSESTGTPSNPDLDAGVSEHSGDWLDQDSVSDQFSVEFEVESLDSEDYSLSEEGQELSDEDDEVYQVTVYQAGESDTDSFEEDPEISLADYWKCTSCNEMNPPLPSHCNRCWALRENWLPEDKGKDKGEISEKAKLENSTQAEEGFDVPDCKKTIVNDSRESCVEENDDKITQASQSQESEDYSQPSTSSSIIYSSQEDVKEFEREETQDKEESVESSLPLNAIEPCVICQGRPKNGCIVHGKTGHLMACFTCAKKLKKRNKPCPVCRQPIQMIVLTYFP

[8] = tested on: RS4-11; experiment: Antiproliferative activity against human RS4:11 cells expressing wild type p53 assessed as MDM2-independent cell growth inhibition after 4 days by WST-8 assay; assay type: functional, cell-based; conditions: RS4-11, 96 h; how it was run: as §2
[9] = tested on: MDA-MB-231; experiment: Antiproliferative activity against human MDA-MB-231 cells transfected with MDM2 siRNA assessed as cell growth inhibition after 4 days by WST-8 assay; assay type: functional, cell-based; conditions: MDA-MB-231, 96 h
How it was run: (§4)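 MDA-MB-231 or MDA-MB-468 cells transfected for 2 days using Lipofectamine RNAiMAX with MDM2 siRNA, one of two CRBN siRNAs, or non-targeting control siRNA. Compound then added and growth read by WST-8 at 450 nm.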

[10] = tested on: MDA-MB-231; experiment: Antiproliferative activity against human MDA-MB-231 cells transfected with CRBN siRNA LQ-021086-11-0002 assessed as cell growth inhibition after 4 days by WST-8 assay; assay type: functional, cell-based; conditions: MDA-MB-231, 96 h; how it was run: as §4
[11] = tested on: MDA-MB-231; experiment: Antiproliferative activity against human MDA-MB-231 cells transfected with CRBN siRNA LQ-021086-10-0002 assessed as cell growth inhibition after 4 days by WST-8 assay; assay type: functional, cell-based; conditions: MDA-MB-231, 72 h, in the assay text read “after 3 days” for “after 4 days”; how it was run: as §4
[12] = tested on: MDA-MB-468; experiment: Antiproliferative activity against human MDA-MB-468 cells transfected with CRBN siRNA LQ-021086-11-0002 assessed as cell growth inhibition after 4 days by WST-8 assay; assay type: functional, cell-based; conditions: MDA-MB-468, 96 h; how it was run: as §4
[13] = tested on: HL-60; experiment: Antiproliferative activity against human HL60 cells with lack of p53 assessed as cell growth inhibition after 4 days by WST-8 assay; assay type: functional, cell-based; how it was run: as §2
[14] = tested on: MDA-MB-468; experiment: Antiproliferative activity against human MDA-MB-468 cells assessed as cell growth inhibition after 4 days in presence of control siRNA for 2 days followed by compound treatment by WST-8 assay; assay type: functional, cell-based; how it was run: as §4
[15] = tested on: MDA-MB-231; experiment: Antiproliferative activity against human MDA-MB-231 cells harboring mutant p53 assessed as cell growth inhibition after 4 days by WST-8 assay; assay type: functional, cell-based; how it was run: as §2
[16] = molecular target: T2, E3 ubiquitin-protein ligase Mdm2; experiment: Induction of MDM2 degradation in human RS4:11 cells assessed as upregulation of p53 at 1000 to 3000 nM after 1 hr by Western blot analysis; assay type: cell-based
How it was run: (§5)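 Western blots of MDM2 and p53 protein were run on RS4;11 cells (wild-type p53) in RPMI 1640 with 10% FBS. 2×10^6 cells/well were treated at the indicated concentrations for 1 h or 2 h. Lysis was in ice-cold buffer with protease inhibitor, followed by probing with specific antibodies.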
Target sequence in this assay (Q00987 whole entry, looked up, the tested form may be a part): as the sequence (Q00987 whole entry, the tested form may be a part) above

[17] = tested on: MDA-MB-231; experiment: Antiproliferative activity against human MDA-MB-231 cells assessed as cell growth inhibition after 4 days in presence of control siRNA for 3 days followed by compound treatment by WST-8 assay; assay type: functional, cell-based
[18] = tested on: MDA-MB-468; experiment: Antiproliferative activity against human MDA-MB-468 cells transfected with MDM2 siRNA assessed as cell growth inhibition after 4 days by WST-8 assay; assay type: functional, cell-based; conditions: MDA-MB-468, 96 h; how it was run: as §4
[19] = tested on: MDA-MB-231; experiment: Antiproliferative activity against human MDA-MB-231 cells assessed as cell growth inhibition after 4 days in presence of control siRNA for 2 days followed by compound treatment by WST-8 assay; assay type: functional, cell-based; how it was run: as §4
[20] = tested on: MDA-MB-231; experiment: Antiproliferative activity against human MDA-MB-231 cells harboring mutant p53 assessed as cell growth inhibition without interaction with cereblon after 4 days by WST-8 assay; assay type: functional, cell-based; conditions: MDA-MB-231, 96 h
[21] = tested on: MDA-MB-468; experiment: Antiproliferative activity against human MDA-MB-468 cells harboring mutant p53 assessed as cell growth inhibition after 4 days by WST-8 assay; assay type: functional, cell-based; how it was run: as §2
[22] = Antiproliferative activity against human RS4:11/IRMI-2 cells harboring p53 hotspot mutation Y236H/R249G assessed as cell growth inhibition without interaction with cereblon after 4 days by WST-8 assay; assay type: functional, cell-based; conditions: RS4-11, 96 h; how it was run: as §2
[23] = species: Homo sapiens; experiment: as §3; assay type: functional, cell-based; how it was run: as §2
[24] = tested on: MV4-11; experiment: Antiproliferative activity against human MV4-11 cells expressing wild type p53 assessed as cell growth inhibition after 4 days by WST-8 assay; assay type: functional, cell-based; conditions: MV4-11, 96 h; how it was run: as §2
[25] = tested on: RS4-11; experiment: Antiproliferative activity against human RS4:11 cells expressing wild type p53 assessed as cell growth inhibition without interaction with cereblon after 4 days by WST-8 assay; assay type: functional, cell-based; conditions: RS4-11, 96 h; how it was run: as §2
[26] = tested on: MDA-MB-468; experiment: Antiproliferative activity against human MDA-MB-468 cells harboring mutant p53 assessed as cell growth inhibition without interaction with cereblon after 4 days by WST-8 assay; assay type: functional, cell-based; conditions: MDA-MB-468, 96 h
[27] = molecular target: T2, E3 ubiquitin-protein ligase Mdm2; experiment: Induction of MDM2 degradation in human RS4:11 cells assessed as upregulation of MDM2 at 1000 to 3000 nM after 1 hr by Western blot analysis; assay type: cell-based; how it was run: as §5
Target sequence in this assay (Q00987 whole entry, looked up, the tested form may be a part): as the sequence (Q00987 whole entry, the tested form may be a part) above

[28] = tested on: MDA-MB-468; experiment: Antiproliferative activity against human MDA-MB-468 cells assessed as cell growth inhibition after 4 days in presence of control siRNA for 3 days followed by compound treatment by WST-8 assay; assay type: functional, cell-based
[29] = tested on: MDA-MB-468; experiment: Antiproliferative activity against human MDA-MB-468 cells transfected with CRBN siRNA LQ-021086-10-0002 assessed as cell growth inhibition after 4 days by WST-8 assay; assay type: functional, cell-based; conditions: MDA-MB-468, 96 h; how it was run: as §4
[30] = tested on: MOLM-13; experiment: Antiproliferative activity against human MOLM13 cells expressing wild type p53 assessed as cell growth inhibition after 4 days by WST-8 assay; assay type: functional, cell-based; conditions: MOLM-13, 96 h; how it was run: as §2
[31] = molecular target: T1, Protein cereblon/Eukaryotic peptide chain release factor GTP-binding subunit ERF3A/DNA damage-binding protein 1/Cullin-4A (Homo sapiens); experiment: Protac activity at GSPT1/CUL4/DDB1/CRBN in human RS4:11/IRMI-2 cells harboring p53 hotspot mutation Y236H/R249G assessed as decrease in GSPT1 protein level at 1 to 3 uM after 24 hrs by Western blot analysis; assay type: cell-based; how it was run: as §1
[32] = molecular target: T1, Protein cereblon/Eukaryotic peptide chain release factor GTP-binding subunit ERF3A/DNA damage-binding protein 1/Cullin-4A (Homo sapiens); experiment: Protac activity at GSPT1/CUL4/DDB1/CRBN in human RS4:11 cells expressing wild type p53 assessed as decrease in GSPT1 protein level at 1 to 3 uM after 24 hrs by Western blot analysis; assay type: cell-based; how it was run: as §1

T1 sequence (P15170 whole entry, looked up): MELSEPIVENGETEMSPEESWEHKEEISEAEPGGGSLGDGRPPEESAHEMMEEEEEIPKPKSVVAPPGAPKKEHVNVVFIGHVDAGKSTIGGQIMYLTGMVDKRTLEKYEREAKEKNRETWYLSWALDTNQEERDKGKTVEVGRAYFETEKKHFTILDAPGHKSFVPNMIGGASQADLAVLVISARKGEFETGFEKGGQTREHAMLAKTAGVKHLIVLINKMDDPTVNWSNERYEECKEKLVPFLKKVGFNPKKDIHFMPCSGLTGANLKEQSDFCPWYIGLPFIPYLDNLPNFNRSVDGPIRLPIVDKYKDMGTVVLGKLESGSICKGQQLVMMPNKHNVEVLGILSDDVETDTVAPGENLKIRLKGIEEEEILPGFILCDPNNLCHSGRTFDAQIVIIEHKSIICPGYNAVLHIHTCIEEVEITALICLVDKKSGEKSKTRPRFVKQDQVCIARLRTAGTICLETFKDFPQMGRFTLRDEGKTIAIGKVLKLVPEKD
T1 sequence (Q13619 whole entry, looked up): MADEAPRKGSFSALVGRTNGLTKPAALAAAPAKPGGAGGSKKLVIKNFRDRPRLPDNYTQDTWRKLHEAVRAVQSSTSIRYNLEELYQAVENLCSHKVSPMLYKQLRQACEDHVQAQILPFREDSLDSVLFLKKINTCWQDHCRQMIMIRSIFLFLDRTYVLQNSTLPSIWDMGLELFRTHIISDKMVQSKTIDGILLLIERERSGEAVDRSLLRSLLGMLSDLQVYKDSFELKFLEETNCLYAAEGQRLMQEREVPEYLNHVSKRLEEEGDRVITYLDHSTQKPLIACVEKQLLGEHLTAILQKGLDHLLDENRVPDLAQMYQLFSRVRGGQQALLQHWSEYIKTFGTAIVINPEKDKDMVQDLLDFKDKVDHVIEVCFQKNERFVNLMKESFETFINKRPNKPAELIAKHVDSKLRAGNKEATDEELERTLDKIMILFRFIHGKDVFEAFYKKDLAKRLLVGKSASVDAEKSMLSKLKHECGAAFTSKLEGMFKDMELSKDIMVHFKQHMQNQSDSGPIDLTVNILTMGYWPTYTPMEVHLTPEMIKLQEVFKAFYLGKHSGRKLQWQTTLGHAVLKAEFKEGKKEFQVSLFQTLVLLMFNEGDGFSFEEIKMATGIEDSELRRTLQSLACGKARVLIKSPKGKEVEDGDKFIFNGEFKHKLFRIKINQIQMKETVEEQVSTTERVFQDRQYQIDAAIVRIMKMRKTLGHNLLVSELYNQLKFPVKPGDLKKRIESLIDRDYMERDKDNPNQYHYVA
T1 sequence (Q16531 whole entry, looked up): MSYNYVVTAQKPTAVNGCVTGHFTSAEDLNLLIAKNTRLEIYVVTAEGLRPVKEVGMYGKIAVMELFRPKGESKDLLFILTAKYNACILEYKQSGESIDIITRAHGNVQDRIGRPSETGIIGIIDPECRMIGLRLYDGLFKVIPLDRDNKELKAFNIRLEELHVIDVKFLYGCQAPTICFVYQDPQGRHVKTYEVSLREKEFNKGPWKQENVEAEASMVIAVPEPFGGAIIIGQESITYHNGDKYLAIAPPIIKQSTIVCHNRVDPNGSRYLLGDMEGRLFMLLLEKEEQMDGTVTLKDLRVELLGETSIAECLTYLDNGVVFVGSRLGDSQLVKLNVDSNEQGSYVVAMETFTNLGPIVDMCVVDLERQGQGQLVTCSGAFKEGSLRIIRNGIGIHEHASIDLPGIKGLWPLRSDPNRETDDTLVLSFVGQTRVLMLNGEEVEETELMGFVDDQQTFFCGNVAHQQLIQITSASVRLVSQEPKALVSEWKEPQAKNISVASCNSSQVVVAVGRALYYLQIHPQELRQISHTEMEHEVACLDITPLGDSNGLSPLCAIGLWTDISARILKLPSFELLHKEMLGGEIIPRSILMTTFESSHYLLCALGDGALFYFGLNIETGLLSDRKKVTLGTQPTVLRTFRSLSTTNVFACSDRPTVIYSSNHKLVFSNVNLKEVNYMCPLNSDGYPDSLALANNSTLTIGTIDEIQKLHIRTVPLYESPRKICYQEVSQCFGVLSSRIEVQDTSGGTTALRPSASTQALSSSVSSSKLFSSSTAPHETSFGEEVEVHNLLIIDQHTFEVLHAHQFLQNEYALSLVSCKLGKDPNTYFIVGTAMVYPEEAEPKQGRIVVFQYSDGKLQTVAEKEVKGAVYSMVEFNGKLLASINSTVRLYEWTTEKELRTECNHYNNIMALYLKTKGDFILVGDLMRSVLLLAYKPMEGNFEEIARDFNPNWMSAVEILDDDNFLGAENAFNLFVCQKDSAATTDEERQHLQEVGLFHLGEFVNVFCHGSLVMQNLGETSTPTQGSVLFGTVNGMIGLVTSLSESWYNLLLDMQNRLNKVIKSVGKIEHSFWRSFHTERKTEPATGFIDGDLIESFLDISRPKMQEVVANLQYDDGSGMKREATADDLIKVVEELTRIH
T1 sequence (Q96SW2 whole entry, looked up): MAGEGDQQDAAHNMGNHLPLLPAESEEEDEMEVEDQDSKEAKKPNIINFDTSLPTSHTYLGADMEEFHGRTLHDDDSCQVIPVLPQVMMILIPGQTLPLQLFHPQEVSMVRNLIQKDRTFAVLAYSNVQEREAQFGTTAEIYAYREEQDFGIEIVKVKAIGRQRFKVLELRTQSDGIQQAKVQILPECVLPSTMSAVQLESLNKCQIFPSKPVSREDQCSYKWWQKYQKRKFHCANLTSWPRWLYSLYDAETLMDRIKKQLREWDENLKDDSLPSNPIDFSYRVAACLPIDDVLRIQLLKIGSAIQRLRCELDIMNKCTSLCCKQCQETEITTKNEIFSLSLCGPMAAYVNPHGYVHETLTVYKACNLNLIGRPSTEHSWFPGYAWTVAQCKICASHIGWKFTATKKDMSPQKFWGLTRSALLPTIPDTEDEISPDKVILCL
Sequence of Eukaryotic peptide chain release factor GTP-binding subunit ERF3A (P15170 whole entry): as the sequence (P15170 whole entry, looked up) above

O=C1CCC(N2Cc3c(CCCOCCOCCOCCNC(=O)[C@@H]4NC5(CCCCC5)[C@@]5(C(=O)Nc6cc(Cl)ccc65)[C@H]4c4cccc(Cl)c4F)cccc3C2=O)C(=O)N1 (stereo partly drawn)
Activity [1]: Active
IC50 [2]: 10 nM
IC50 [3]: 11 nM
Activity [4]: Active

O=C1CCC(N2Cc3c(CCCOCCNC(=O)[C@@H]4NC5(CCCCC5)[C@@]5(C(=O)Nc6cc(Cl)ccc65)[C@H]4c4cccc(Cl)c4F)cccc3C2=O)C(=O)N1 (stereo partly drawn)
Activity [1]: Active
DC50 [5]: 1.8 nM
IC50 [2]: 3.6 nM
IC50 [3]: 3.5 nM
Activity [4]: Active

O=C1CCC(N2Cc3c(CCCCCNC(=O)[C@@H]4NC5(CCCCC5)[C@@]5(C(=O)Nc6cc(Cl)ccc65)[C@H]4c4ccccc4)cccc3C2=O)C(=O)N1 (stereo partly drawn)
IC50 [6]: 22.4 nM
IC50 [7]: > 20000 nM
IC50 [8]: 22.5 nM

CNC(=O)[C@@H]1NC2(CCCCC2)[C@@]2(C(=O)Nc3cc(Cl)ccc32)[C@H]1c1cccc(Cl)c1F
IC50 [9]: > 10000 nM
IC50 [10]: > 3000 nM
Activity [1]: inactive
IC50 [6]: > 10000 nM
IC50 [11]: > 3000 nM
IC50 [7]: 48.1 nM
IC50 [12]: > 3000 nM
growth inhibition (GI) [13]: inactive
IC50 [14]: > 10000 nM
growth inhibition (GI) [15]: inactive
Activity [16]: Active
IC50 [17]: > 3000 nM
IC50 [18]: > 10000 nM
IC50 [19]: > 10000 nM
IC50 [20]: > 10000 nM
growth inhibition (GI) [21]: inactive
IC50 [2]: 669 nM
IC50 [22]: 9580 nM
growth inhibition (GI) [23]: inactive
IC50 [8]: 1490 nM
IC50 [24]: 898 nM
Activity [4]: inactive
IC50 [25]: 1110 nM
IC50 [26]: > 10000 nM
Activity [27]: inactive
IC50 [28]: > 3000 nM
IC50 [29]: > 3000 nM
IC50 [30]: 1240 nM

O=C1CCC(N2Cc3c(NC(=O)[C@@H]4NC5(CCCCC5)[C@@]5(C(=O)Nc6cc(Cl)ccc65)[C@H]4c4cccc(Cl)c4F)cccc3C2=O)C(=O)N1 (stereo partly drawn)
Activity [31]: Active
DC50 [5]: 2300 nM
Activity [32]: Active
IC50 [2]: 760 nM
IC50 [3]: 2580 nM

O=C1CCC(N2Cc3c(CCCCCNC(=O)[C@@H]4NC5(CCCCC5)[C@@]5(C(=O)Nc6ccccc65)[C@H]4c4ccccc4F)cccc3C2=O)C(=O)N1 (stereo partly drawn)
IC50 [6]: 3.7 nM
IC50 [7]: > 20000 nM
IC50 [8]: 4.1 nM
